Screens deposited in PubChem by Broad Institute.
Only some compounds are listed: those with a hit (about 2.6% of all), similar ones and a draw of the others.
dFosB act – activators of mouse delta FosB homodimer; purified delta FosB, TAMRA-CDK5 oligo fluorescence polarization; percent of positive-control signal above neutral wells; activation, % at 25 µM; 340,000 tested, 0.99% active; AID 493131;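 active = mean activation above about 17%, with every replicate also reaching it, limit read from the data, passing the limit was not always enough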
rRNA inh HTS – inhibits bacterial ribosomal RNA function over humanized ribosomes; E. coli WT GFP vs humanized-ribosome RFP mutants, fluorescence, 24 h; hits give low values; DMSO median 0, no signal -100; GFP signal change (wild-type ribosome), % (test concentration not listed); 350,000 tested, 1.6% active; AID 720706;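 active = significant combined selectivity score with lowered wild-type GFP, culture density cut under 30%, mutant RFP and density less affected; inactive = any of these conditions unmet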
PvdQ inh – P. aeruginosa PvdQ acylase inhibition; 340,000 tested, 0.063% active; inhibition, % at 10 µM; AID 488965; purified PvdQ acylase, fluorescence plate reader; in the data active = inhibition above about 30%, passing the limit was not always enough
XiGFP reactiv – activators of X-chromosome reactivation in mouse fibroblasts. XiGFP mouse fibroblasts, % GFP-positive cells imaging, 3 d; cells co-treated with 5-aza-dC sensitizer; scaled so ellipticine positive control = 100%. activation, % at 7.58 µM. AID 743238. 360,000 tested, 0.055% active;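 active = mean normalized replicate activation at least 10% and every replicate at or above 10%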
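System: 68-5-11 XiGFP fibroblast line; Timing: 3 days compound exposure; Compound dosing: one concentration, pinned; Benchmarks: positive control ellipticine, 6 µM final; Buffer or medium: DMEM containing 5-aza-dC.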
SR-BI DiI inh – mouse SR-BI HDL lipid transfer inhibition | inhibition, % at 12.5 µM | Q61009 | ldlA[mSR-BI] CHO cells, DiI-HDL uptake fluorescence, 3 h | 320,000 tested, 0.96% active;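 active = mean replicate inhibition of at least 70% and a set share of replicates each scoring 70 or more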
Target sequence (Q61009 whole entry, looked up): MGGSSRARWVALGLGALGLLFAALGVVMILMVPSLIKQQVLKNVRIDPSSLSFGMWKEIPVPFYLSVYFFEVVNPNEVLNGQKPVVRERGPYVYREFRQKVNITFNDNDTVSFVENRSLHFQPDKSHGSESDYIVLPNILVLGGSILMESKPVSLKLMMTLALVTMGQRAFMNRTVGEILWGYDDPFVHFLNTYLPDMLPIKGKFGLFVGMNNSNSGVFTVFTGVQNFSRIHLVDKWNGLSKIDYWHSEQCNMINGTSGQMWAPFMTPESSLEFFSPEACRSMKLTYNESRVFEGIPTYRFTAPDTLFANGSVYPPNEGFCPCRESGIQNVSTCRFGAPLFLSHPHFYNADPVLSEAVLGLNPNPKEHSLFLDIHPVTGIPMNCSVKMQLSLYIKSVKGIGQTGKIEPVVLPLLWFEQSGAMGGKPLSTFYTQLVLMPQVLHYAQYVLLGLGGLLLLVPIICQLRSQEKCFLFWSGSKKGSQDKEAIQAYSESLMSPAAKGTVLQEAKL
SR-BI DiI-HDL act – enhances SR-BI lipid uptake from DiI-HDL; CHO ldlA[mSR-BI] cells, DiI-HDL uptake fluorescence, 3 h; 100 = double the neutral-control signal; activation, % at 12.5 µM; 320,000 tested, 0.096% active; AID 504775;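 active = mean replicate activation of at least 60% and every replicate at or above 60%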
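Material – SR-BI-overexpressing, LDLR-lacking CHO cells · Medium – BSA-supplemented, HEPES-buffered Ham's F12, pH 7.4 · Doses – single concentration · Times – compound with DiI-HDL co-incubation, 3 h at 37 °C · Measured by – bottom-read fluorescence, 550/595 nm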
Each line names hits and unclear results; the compound was inactive in the other large screens.

COc1ccc(CNC(=O)COC(=O)CCOc2ccccc2)cc1	none (no result: rRNA inh HTS)
COc1ccccc1NC(=O)c1ccc2nc(-c3ccccc3)c(-c3ccccc3)nc2c1	none (no result: rRNA inh HTS, XiGFP reactiv)
Fc1ccc(-c2csc(-c3ccccn3)n2)cc1F	PvdQ inh 33
Cc1ccc(-n2nc3c(SCCN4CCOCC4)nnc(C)c3c2C)cc1	none (no result: rRNA inh HTS)
Cc1ccc(C(=O)Nc2ccc(Nc3ccccc3)cc2)cc1Br	none (no result: dFosB act, PvdQ inh, SR-BI DiI inh, SR-BI DiI-HDL act)
COc1cc(OC)cc(C(=O)N2CCCC(Nc3ccc(F)cc3)C2)c1 (configuration not stated)	none
O=C(CCN1C(=O)S/C(=C\C=C\c2ccccc2)C1=O)Nc1ccc(O)cc1	rRNA inh HTS -25
NC(=S)N=Nc1c(O)n(C2OC(=O)c3ccccc32)c2ccccc12 (configuration not stated)	dFosB act 26 (no result: rRNA inh HTS, XiGFP reactiv)
O=C1c2cccc3c2N(CCC3)C(=O)C1(F)c1ccccc1 (configuration not stated)	rRNA inh HTS -17 (no result: dFosB act, PvdQ inh, SR-BI DiI inh, SR-BI DiI-HDL act)
Fc1ccc(-c2cc3nc(-c4ccccc4)cc(N4CCN(CCN5CCOCC5)CC4)n3n2)cc1	dFosB act 20 (no result: rRNA inh HTS, XiGFP reactiv)
CCOc1ccc(OCC)c(NC(=O)CSc2nc3c(c(=O)n(C)c(=O)n3C)n2C(C)C)c1	rRNA inh HTS -27 (no result: XiGFP reactiv)
COc1ccc(C(=O)Nc2ccc(Nc3ccccc3)cc2)cc1[N+](=O)[O-]	rRNA inh HTS -15
O=C(CN1C(=O)S/C(=C\c2ccc(F)cc2)C1=O)NC1C=CS(=O)(=O)C1 (configuration not stated)	none
CCOC(=O)C1CCN(C(=O)C2CCN(S(=O)(=O)c3ccc4c(c3)CC(C)N4C(C)=O)CC2)CC1 (configuration not stated)	none
CC1=C(C(=O)OCc2ccccc2)C(c2ccc(Br)cc2)NC(=O)N1CCCCCC(=O)O (configuration not stated)	rRNA inh HTS -26
COc1ccc(C(=O)N/N=C/c2ccc3cccc(O)c3n2)cc1	none
COc1ccccc1NC(=O)Nc1nc(CC(=O)N2CCN(c3ccc(F)cc3)CC2)cs1	SR-BI DiI inh 76.0
CCCCCCCCCCOC(=O)Cn1c(COc2ccccc2)[n+](C)c2ccccc21	dFosB act 35
CS(=O)(=O)c1ccc(NC(=O)C2CCCN(C(=O)c3ccc(Cl)cc3)C2)cc1 (configuration not stated)	none
Cc1ccccc1-c1nc(-c2ccc(NC(=O)c3cccs3)cc2)no1	none (no result: rRNA inh HTS, XiGFP reactiv)
COc1cc(NC(=S)NC(=O)c2c(OC)cccc2OC)ccc1NC(=O)c1cccs1	SR-BI DiI inh 74 (no result: rRNA inh HTS, XiGFP reactiv)
O=C(Cn1cc([N+](=O)[O-])cn1)Nc1ccc(Cn2cc(Br)cn2)cc1	none
Cc1ccc(Nc2nc(N/N=C\c3ccc4c(c3)OCO4)nc(N3CCOCC3)n2)cc1	dFosB act 60, SR-BI DiI inh 86
COc1ccc(C)c2sc(NC(=O)CCS(=O)(=O)c3ccccc3)nc12	rRNA inh HTS -31
O=C(O)c1ccc(-c2noc(-c3cccc(Cl)c3)n2)cc1	rRNA inh HTS -23
CCOc1ccc(NC(=O)CN2C(=O)CCSc3ccc(S(=O)(=O)N4CCCC4)cc32)cc1	dFosB act 37
O=C(CCCCn1c(=O)c2ccccc2n(CC(=O)Nc2ccc(F)cc2)c1=O)NCc1ccco1	none (no result: rRNA inh HTS, XiGFP reactiv)
Cc1nn(-c2ccccc2)c2c1C1(C(=O)N3c4c(cccc41)C(C)CC3(C)C)C(C#N)=C(N)O2 (configuration not stated)	rRNA inh HTS -46 (no result: XiGFP reactiv)
Cc1ccc(Nc2nc(N)c([N+](=O)[O-])c(NCc3ccco3)n2)cc1	none (no result: rRNA inh HTS)
Cc1nn(-c2cc(N3CCCCCC3)ccc2[N+](=O)[O-])c(=O)c2ccccc12	none (no result: rRNA inh HTS, XiGFP reactiv)
NC(=S)N/N=C1\CCSc2ccc(Cl)cc21	SR-BI DiI inh 81
Cc1[nH]c(C)c(S(=O)(=O)N2CCCCC2)c1C(=O)N1CCCCC1	none
Cn1c(=O)c2c(ncn2CC(=O)OCC(=O)Nc2ccc(Cl)cc2Cl)n(C)c1=O	none
O=C(O)c1cc(S(=O)(=O)N2CCN(S(=O)(=O)c3ccccc3)CC2)ccc1Cl	none (no result: SR-BI DiI inh, SR-BI DiI-HDL act)
